Experimental data taken from article PMC10407542 (The Innovation, 2023).

Columns and labels:
S. aureus biofilm = assay: Activity against mature S. aureus biofilm; type: cell-based, Staphylococcus aureus; conditions: treatment for 8 h
[1] = tested on: S.aureus infected skin wound; assay: In vivo anti-infection study, S.aureus infected full-thickness wound model; design: species or system rat; conditions: SD rats, early stages, n = 5
Procedure, shortened: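 Rats bearing S. aureus-infected skin wounds were given PBS (control) or test compound. Wound beds were inspected visually for yellow pus in the early stages. Infection was confirmed by agar plate counts of tissue exudate from wound sites on day 3. Wound healing and wound size were followed over time. Mean ± SD, n = 5.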

N3-Arg-Trp-Arg-Trp-Arg-Trp-NH2 [AMP]
minimum eradication biofilm concentration (S. aureus biofilm): 1,280 μmol L^−1 | pyogenic infection (yellow pus) on the infected wound bed [1]: not observed
